Measurements taken from ChEMBL document CHEMBL1789904, “Imaging of Plasmodium liver stages to drive next-generation antimalarial drug discovery” (Science, 2011).

Test system: Plasmodium yoelii
Assay: NOVARTIS: Antimalarial liver stage activity measured as reduction in Plasmodium yoelii schizont area in HepG2-A16-CD81 cells by immuno-fluorescence, and median schizont size at 10uM compound concentration
Type: functional, organism-based
Conditions: for IC50: Plasmodium yoelii, HepG2-A16-CD81
Outline: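 Host and parasite nuclei stained with Hoechst 33342, parasites with αPyHSP70 antibody; 25 images per well by high-content imaging; median parasite (schizont) area measured by automated image analysis, ~50 schizonts per experiment, two or more independent experiments.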

Which Schizont size does the source give for `CCc1noc(C)c1C(=O)NCCN1Cc2ccccc2OC(c2ccsc2)C1` (stereo not drawn) here?
Its Schizont size is 227.75 um.

What about the IC50 of the same compound?
The IC50 was > 10 µM.

`COc1ccc(C2CC(=O)C3=C(C2)NC(C)=C(C(=O)OC2CCCC2)C3c2ccc([N+](=O)[O-])cc2)cc1OC` (stereo not drawn) was tested. Which Schizont size did it give?
The Schizont size was 103.85 um.

And the IC50?
Its IC50 is 3.92 µM.

For `CC(C)(C)c1ccc(Oc2ccc(N3C(=O)C4CC=CCC4C3=O)cc2)cc1` (stereo not drawn), which Schizont size is on record?
The Schizont size was 180.99 um.

What about the IC50 of the same compound?
Its IC50 is > 10 µM.

Which results are given for `O=C(c1ccc2nc(N3CCCCC3)sc2c1)N1CCN(Cc2ccc3c(c2)OCO3)CC1`?
Schizont size: 168.67 um; IC50: > 9.22 µM

How did the IC50 turn out when `CCCCC(CC)C(=O)N1CCN(C(CC)c2nc3ccccc3c(=O)n2C)CC1` (stereo not drawn) was run?
Its IC50 is 0.231 µM.

With `O=C(Nc1ccc(-c2nc3cc(NC(=O)c4cccc([N+](=O)[O-])c4)ccc3[nH]2)cc1)c1cccc([N+](=O)[O-])c1` as the compound, how does the Schizont size read?
Its Schizont size is 101.45 um.

What about the IC50 of the same compound?
The IC50 was > 0.94 µM.

What does the source list for `CCc1c(C)c(C#N)c2nc3ccccc3n2c1NCc1ccccc1`?
Schizont size: 126.09 um; IC50: > 9.6 µM

With `COc1ccccc1Cc1nc2ccccc2nc1SCC(=O)Nc1cccc(C(F)(F)F)c1` as the compound, how does the Schizont size read?
Its Schizont size is 187.88 um.

And the IC50?
Its IC50 is > 10 µM.

Which results are given for `CCCC1(CCC)NC(=S)N(c2ccc(C)c(C)c2)N1`?
Schizont size: 233.59 um; IC50: > 10 µM

What does the source list for `CCN1CCN(c2cc(C)c3cc(NC(=O)c4cc(OC)cc(OC)c4)ccc3n2)CC1`?
Schizont size: 113.77 um; IC50: 3.74 µM

With `Nc1nonc1-n1nnc(C(=O)NN=Cc2ccc(F)c(Br)c2)c1-c1ccc([N+](=O)[O-])cc1` as the compound, how does the Schizont size read?
Its Schizont size is 246.12 um.

What about the IC50 of the same compound?
The IC50 was > 10 µM.

`COc1ccc(C2CC3=NC(C)=C(C(=O)OC(C)C)C(c4ccccc4OC)C3=C(O)C2)cc1OC` (stereo not drawn) was tested. Which Schizont size did it give?
Its Schizont size is 182.03 um.

And the IC50?
Its IC50 is > 10 µM.

For `CCOC(=O)c1c(CNC)n(C)c2cc(Br)c(O)cc12.O=CO.O=CO`, which Schizont size is on record?
Its Schizont size is 175.56 um.

And the IC50?
Its IC50 is > 10 µM.

`COc1ccc2c(C)nc(Nc3nc(C)cc(-c4ccccc4)n3)nc2c1` was tested. Which Schizont size did it give?
Its Schizont size is 170.24 um.

And the IC50?
Its IC50 is 6.66 µM.

Which Schizont size does the source give for `COC(=O)c1cc(NC(=S)NC(=O)c2c(OC)cccc2OC)cc(C(=O)OC)c1` here?
The Schizont size was 216.06 um.

What about the IC50 of the same compound?
The IC50 was > 10 µM.

Which results are given for `Cc1ccc(-c2cc(C(=O)OCC(=O)c3cccc([N+](=O)[O-])c3)c3cc(C)ccc3n2)cc1`?
Schizont size: 180.05 um; IC50: > 10 µM

What does the source list for `CCN(CC)c1ccc(N=Cc2ccc(Sc3nc4ccccc4s3)o2)cc1`?
Schizont size: 152.6 um; IC50: > 10 µM

Which IC50 does the source give for `CC(C)CC(N)C(=O)N1CCn2c(nc(-c3ccccc3)c2Nc2ccc3c(c2)OCO3)C1` (stereo not drawn) here?
The IC50 was 0.186 µM.

What does the source list for `[Cl-].c1ccc(Cc2cc[n+](Cc3ccccc3)cc2)cc1`?
Schizont size: 127.34 um; IC50: 4.52 µM

For `Cc1c(Cl)cccc1N1C(=O)C2C3c4ccccc4C(c4ccccc43)C2C1=O` (stereo not drawn), which Schizont size is on record?
Its Schizont size is 158.75 um.

And the IC50?
Its IC50 is > 10 µM.

Which Schizont size does the source give for `O=C(Cc1cccs1)N1CCN(c2ccccn2)CC1` here?
Its Schizont size is 189.55 um.

And the IC50?
The IC50 was > 10 µM.

With `CCOc1ccc(NC(=O)C(C)Sc2nc3ccccc3[nH]2)cc1` (stereo not drawn) as the compound, how does the Schizont size read?
The Schizont size was 194.87 um.

And the IC50?
The IC50 was > 10 µM.

Which IC50 does the source give for `O=C1N(Cc2cc3ccccc3s2)CC2CN(Cc3ccsc3)CCN12` (stereo not drawn) here?
Its IC50 is 0.0255 µM.

For `COc1ccc2[nH]c(=O)c(CN(C(=S)Nc3ccccc3OC)C3CCCC3)cc2c1`, which Schizont size is on record?
Its Schizont size is 157.5 um.

And the IC50?
The IC50 was > 9.74 µM.

Which Schizont size does the source give for `CCSc1ccc2ccccc2[n+]1CC.[I-]` here?
Its Schizont size is 209.06 um.

What about the IC50 of the same compound?
Its IC50 is > 10 µM.

`N#Cc1c2c(c(N3CCN(Cc4ccccc4)CC3)n3c1nc1ccccc13)CCC2` was tested. Which Schizont size did it give?
Its Schizont size is 241.42 um.

And the IC50?
Its IC50 is > 10 µM.

`NCC(=O)N1CCn2c(nc(-c3ccccc3)c2Nc2ccc3c(c2)OCO3)C1` was tested. Which IC50 did it give?
Its IC50 is 0.221 µM.

Which results are given for `CC(=O)Nc1ccc(-c2nc(-c3ccc(Oc4ccc(-c5[nH]c(-c6ccc(NC(C)=O)cc6)nc5-c5ccccc5)cc4)cc3)c(-c3ccccc3)[nH]2)cc1`?
Schizont size: 112.31 um; IC50: > 3.73 µM

With `CC(c1nc2ccccc2c(=O)n1C)N1CCN(C(=O)C(C)(C)C)CC1` (stereo not drawn) as the compound, how does the IC50 read?
Its IC50 is 0.492 µM.

Which results are given for `O=C1CC(c2ccccc2)CC2=C1C(c1ccccc1[N+](=O)[O-])Nc1ccccc1N2` (stereo not drawn)?
Schizont size: 201.65 um; IC50: > 10 µM

What does the source list for `O=C(c1cc2nc(-c3ccccc3)cc(C(F)(F)F)n2n1)N1CCN(Cc2ccccc2)CC1`?
Schizont size: 148.94 um; IC50: > 10 µM

Which results are given for `Fc1ccc(-c2cn3c([n+]2-c2ccccc2)SCC3)cc1.[Br-]`?
Schizont size: 131.2 um; IC50: > 4.3 µM

With `Cc1cccc(C(=O)NCc2nnc(S)n2-c2cccc(C(F)(F)F)c2)c1` as the compound, how does the Schizont size read?
The Schizont size was 210.73 um.

And the IC50?
Its IC50 is > 10 µM.

Which Schizont size does the source give for `N#Cc1c2c(c(N3CCN(c4ccccn4)CC3)n3c1nc1ccccc13)CCC2` here?
Its Schizont size is 174.41 um.

What about the IC50 of the same compound?
The IC50 was > 10 µM.

`CCOc1ccc(N(C(=O)C2COc3ccccc3O2)C(C(=O)NC2CCCCC2)c2cn(C)nc2C)cc1` (stereo not drawn) was tested. Which Schizont size did it give?
Its Schizont size is 191.42 um.

What about the IC50 of the same compound?
The IC50 was > 10 µM.

Which Schizont size does the source give for `CCOC(=O)c1ccc(OCC2c3cc(OC)c(OC)cc3CCN2C(=O)c2ccc([N+](=O)[O-])cc2)cc1` (stereo not drawn) here?
The Schizont size was 226.39 um.

What about the IC50 of the same compound?
Its IC50 is > 10 µM.

`N#CC1=C(N)Oc2c3c(c4ccccc4c2C1c1ccc(F)cc1)C(c1ccc(F)cc1)C(C#N)=C(N)O3` (stereo not drawn) was tested. Which Schizont size did it give?
The Schizont size was 105.63 um.

And the IC50?
Its IC50 is 3.93 µM.

With `CCCCSCC(O)CN1CCCCC1` (stereo not drawn) as the compound, how does the Schizont size read?
The Schizont size was 191.22 um.

And the IC50?
The IC50 was > 10 µM.

`Cc1ccc(NC(=O)C2C3C=CC4(O3)C2C(=O)N(CCCN2CCOCC2)C4C(=O)NC2CCCC(C)C2C)cc1Cl.Cl` (stereo not drawn) was tested. Which Schizont size did it give?
Its Schizont size is 196.54 um.

What about the IC50 of the same compound?
Its IC50 is > 10 µM.
